What all share (conditions): in vivo
Series [1] is described as follows: Mean residence time in BALB/c mouse at 3 mg/kg, iv measured up to 24 hrs by LC-MS/MS analysis. It counts as ADME, organism-based.
Series [2] can be described thus: Mean residence time in Sprague-Dawley rat at 3 mg/kg, iv measured up to 24 hrs by LC-MS/MS analysis. It counts as ADME, organism-based. The method, boiled down:
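Male Sprague–Dawley rats dosed with the hydrochloride salt at 3 mg/kg i.v. or 10 mg/kg p.o.; plasma concentration–time profiles followed over 24 h, with PK parameters derived from them. Oral bioavailability comes from comparing the p.o. and i.v. arms.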

The nature of series [3]: Oral bioavailability in rat. It counts as ADME, organism-based. The method, boiled down:
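Male Sprague–Dawley rats were dosed at 3 mg/kg i.v. and 10 mg/kg p.o., and plasma concentrations were followed over time for up to 24 h after dosing. Oral bioavailability comes from the p.o. versus i.v. plasma exposure profiles.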

Series [4] is described as follows: Clearance in rat. It counts as ADME.
A short description of series [5]: Clearance in Sprague-Dawley rat at 3 mg/kg, iv measured up to 24 hrs by LC-MS/MS analysis. It counts as ADME, organism-based.
Series [6] is described as follows: Oral bioavailability in Sprague-Dawley rat at 10 mg/kg measured up to 24 hrs by LC-MS/MS analysis. It counts as ADME, organism-based.

The structures appear in SMILES notation.

On to `NC(CCCCB(O)O)(CNS(N)(=O)=O)C(=O)O` (configuration not stated), for which the mean residence time (MRT) – broadly, a mean duration of stay, worked out from the concentration-time curve – in series [1] stood at 48.6 min.
The same measure, in the same setting: to `N=C(N)NCC(N)(CCCCB(O)O)C(=O)O` (configuration not stated) belongs 15.6 min.
Take `N=C(N)NC[C@](N)(CCCCB(O)O)C(=O)O`: in series [2], the MRT came out at 715 min.
Turning to `C[C@H](N)C(=O)N1C[C@H](CCCB(O)O)[C@](N)(C(=O)O)C1`, the bioavailability (commonly dose-corrected exposure relative to a reference, in per cent) in series [3] was determined as 52%. Also, in series [4], the clearance (in general, the volume of plasma or blood freed of the substance per unit of time) is 10 mL/min/kg.
In the case of `N[C@@H](CCCCB(O)O)C(=O)O`, the clearance in series [5] was 2.3 mL/min/kg. The bioavailability in series [6] came to 89%.

Source of the values: ChEMBL document CHEMBL4342508, “Discovery and Pharmacokinetics of Sulfamides and Guanidines as Potent Human Arginase 1 Inhibitors” (ACS Med Chem Lett, 2020).
